SMILES strings stand for the structures.

These results are taken from ChEMBL document CHEMBL5653631, “A Potent and Selective ULK1 Inhibitor Suppresses Autophagy and Sensitizes Cancer Cells to Nutrient Stress” (iScience, 2018).

In assay [1] the target is [Pyruvate dehydrogenase (acetyl-transferring)] kinase isozyme 4, mitochondrial (Homo sapiens) (UniProt Q16654). Briefly: Inhibition of human recombinant PDHK4 at 40 nM in presence of ATP by radiometric assay relative to control.
Assay [2] concerns the target T1, Tyrosine-protein kinase Mer (Homo sapiens) (UniProt Q12866).
T1 sequence (whole entry): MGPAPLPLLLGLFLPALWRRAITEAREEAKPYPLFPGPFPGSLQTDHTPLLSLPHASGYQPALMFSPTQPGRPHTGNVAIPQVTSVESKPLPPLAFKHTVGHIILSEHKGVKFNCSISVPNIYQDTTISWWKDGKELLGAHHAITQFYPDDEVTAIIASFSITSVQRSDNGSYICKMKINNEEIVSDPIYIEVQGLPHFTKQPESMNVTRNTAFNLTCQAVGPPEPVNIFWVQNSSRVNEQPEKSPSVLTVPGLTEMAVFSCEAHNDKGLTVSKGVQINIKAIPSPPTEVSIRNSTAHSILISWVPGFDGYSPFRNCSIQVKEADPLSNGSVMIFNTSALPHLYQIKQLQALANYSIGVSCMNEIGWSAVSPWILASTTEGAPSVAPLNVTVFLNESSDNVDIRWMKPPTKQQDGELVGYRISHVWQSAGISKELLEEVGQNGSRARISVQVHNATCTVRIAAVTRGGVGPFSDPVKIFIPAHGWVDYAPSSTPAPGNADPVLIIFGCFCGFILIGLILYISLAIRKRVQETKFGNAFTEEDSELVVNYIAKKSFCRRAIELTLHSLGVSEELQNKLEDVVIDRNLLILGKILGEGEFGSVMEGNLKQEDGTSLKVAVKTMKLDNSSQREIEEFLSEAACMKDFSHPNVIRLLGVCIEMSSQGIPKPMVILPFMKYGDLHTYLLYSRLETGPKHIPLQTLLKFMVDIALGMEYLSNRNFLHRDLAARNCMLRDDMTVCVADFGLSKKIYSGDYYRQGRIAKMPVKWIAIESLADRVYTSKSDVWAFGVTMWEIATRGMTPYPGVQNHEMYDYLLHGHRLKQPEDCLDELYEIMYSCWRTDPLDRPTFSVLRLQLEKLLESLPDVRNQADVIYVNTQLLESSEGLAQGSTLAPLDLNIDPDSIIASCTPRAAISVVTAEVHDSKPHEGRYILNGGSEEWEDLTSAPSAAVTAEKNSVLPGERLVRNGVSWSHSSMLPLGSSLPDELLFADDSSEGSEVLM
Briefly: Inhibition of human recombinant MER at 500 nM in presence of ATP by radiometric assay relative to control.

Assay [3] addresses T2, G protein-coupled receptor kinase 3 (Homo sapiens) (UniProt P35626).
T2 sequence (whole entry): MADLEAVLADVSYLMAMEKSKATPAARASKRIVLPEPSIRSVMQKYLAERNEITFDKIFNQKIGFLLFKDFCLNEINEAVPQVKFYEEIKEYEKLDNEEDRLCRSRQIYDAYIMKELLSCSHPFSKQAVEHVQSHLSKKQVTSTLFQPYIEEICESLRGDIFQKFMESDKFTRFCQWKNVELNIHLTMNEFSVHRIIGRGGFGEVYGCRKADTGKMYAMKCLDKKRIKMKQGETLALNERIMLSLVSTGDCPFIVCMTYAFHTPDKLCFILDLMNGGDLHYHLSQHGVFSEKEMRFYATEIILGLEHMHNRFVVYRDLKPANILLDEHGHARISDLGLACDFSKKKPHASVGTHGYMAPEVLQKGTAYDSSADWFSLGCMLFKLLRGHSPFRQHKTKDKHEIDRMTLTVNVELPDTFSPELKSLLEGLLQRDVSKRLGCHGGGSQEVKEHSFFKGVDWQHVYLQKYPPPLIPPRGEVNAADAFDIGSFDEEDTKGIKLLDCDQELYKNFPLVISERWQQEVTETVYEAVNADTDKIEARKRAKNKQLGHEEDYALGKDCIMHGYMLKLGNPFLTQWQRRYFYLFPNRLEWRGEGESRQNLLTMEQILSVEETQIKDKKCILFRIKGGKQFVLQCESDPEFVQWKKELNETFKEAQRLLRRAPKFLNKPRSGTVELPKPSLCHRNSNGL
Briefly: Inhibition of human recombinant BARK2 at 500 nM in presence of ATP by radiometric assay relative to control. The procedure, abridged: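 Part of a radiometric in vitro activity panel of 327 recombinant human kinases. Each kinase was tested in duplicate at one inhibitor concentration. Activity remaining was expressed as a percentage of the vehicle control, and percent inhibition was taken as 100 minus that value.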

In assay [4] the target is Serine/threonine-protein kinase 32B (Homo sapiens) (UniProt Q9NY57). Briefly: Inhibition of human recombinant YANK2 at 500 nM related to control ULK1.
Assay [5] concerns the target T3, Ephrin type-A receptor 8 (Homo sapiens) (UniProt P29322).
T3 sequence (whole entry): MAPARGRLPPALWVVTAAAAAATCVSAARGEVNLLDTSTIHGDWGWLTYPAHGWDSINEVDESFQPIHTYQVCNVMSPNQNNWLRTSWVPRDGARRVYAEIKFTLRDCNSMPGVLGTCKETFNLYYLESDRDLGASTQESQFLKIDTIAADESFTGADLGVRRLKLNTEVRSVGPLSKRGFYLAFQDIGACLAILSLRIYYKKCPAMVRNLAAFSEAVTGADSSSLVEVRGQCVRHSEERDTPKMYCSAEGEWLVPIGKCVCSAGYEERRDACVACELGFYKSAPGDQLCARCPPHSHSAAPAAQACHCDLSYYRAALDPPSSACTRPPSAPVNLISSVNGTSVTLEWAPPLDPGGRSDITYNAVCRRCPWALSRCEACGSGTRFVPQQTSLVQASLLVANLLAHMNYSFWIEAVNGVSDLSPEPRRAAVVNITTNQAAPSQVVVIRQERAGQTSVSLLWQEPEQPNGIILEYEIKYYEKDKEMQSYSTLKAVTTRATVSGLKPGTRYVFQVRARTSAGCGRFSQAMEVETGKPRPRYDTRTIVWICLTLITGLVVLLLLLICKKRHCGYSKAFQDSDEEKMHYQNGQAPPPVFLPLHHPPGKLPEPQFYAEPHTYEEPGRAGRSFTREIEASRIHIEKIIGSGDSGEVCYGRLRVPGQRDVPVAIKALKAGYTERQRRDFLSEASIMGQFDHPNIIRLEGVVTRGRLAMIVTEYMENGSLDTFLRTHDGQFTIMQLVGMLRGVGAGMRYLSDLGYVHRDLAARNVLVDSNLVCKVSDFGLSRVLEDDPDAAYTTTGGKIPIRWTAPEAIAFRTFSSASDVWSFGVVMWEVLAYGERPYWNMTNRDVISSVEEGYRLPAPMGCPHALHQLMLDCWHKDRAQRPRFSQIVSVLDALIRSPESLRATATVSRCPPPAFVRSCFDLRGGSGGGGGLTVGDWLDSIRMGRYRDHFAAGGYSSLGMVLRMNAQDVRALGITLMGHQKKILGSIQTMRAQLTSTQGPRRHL
Briefly: Inhibition of human recombinant EphA8 at 15 nM in presence of ATP by radiometric assay relative to control.

Chain of Serine/threonine-protein kinase 32B (Homo sapiens) (Q9NY57 whole entry): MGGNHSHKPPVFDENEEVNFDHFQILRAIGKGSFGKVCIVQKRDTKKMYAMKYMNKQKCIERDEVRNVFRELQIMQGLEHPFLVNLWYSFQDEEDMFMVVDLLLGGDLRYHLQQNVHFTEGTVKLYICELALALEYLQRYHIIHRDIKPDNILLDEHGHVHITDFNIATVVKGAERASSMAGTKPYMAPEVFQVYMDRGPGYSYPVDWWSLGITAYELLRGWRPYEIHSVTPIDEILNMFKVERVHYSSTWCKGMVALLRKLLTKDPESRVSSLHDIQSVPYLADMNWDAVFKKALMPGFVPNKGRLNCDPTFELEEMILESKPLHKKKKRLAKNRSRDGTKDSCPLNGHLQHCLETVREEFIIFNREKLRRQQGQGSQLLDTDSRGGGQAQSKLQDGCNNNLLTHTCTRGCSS
Chain of [Pyruvate dehydrogenase (acetyl-transferring)] kinase isozyme 4, mitochondrial (Homo sapiens) (Q16654 whole entry, looked up): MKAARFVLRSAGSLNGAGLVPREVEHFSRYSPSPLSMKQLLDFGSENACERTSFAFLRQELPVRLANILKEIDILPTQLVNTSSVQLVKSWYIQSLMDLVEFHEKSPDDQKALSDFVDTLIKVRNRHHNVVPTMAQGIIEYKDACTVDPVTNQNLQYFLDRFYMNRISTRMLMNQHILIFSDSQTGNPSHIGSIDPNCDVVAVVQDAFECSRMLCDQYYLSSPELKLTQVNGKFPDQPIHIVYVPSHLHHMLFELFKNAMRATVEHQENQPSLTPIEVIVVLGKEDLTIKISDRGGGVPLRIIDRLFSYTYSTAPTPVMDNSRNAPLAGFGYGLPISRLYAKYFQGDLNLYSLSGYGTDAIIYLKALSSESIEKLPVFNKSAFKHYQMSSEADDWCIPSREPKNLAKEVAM

`O=C(N[C@@H](C1CC1)C(F)(F)F)c1cc(-c2cnn3cc(-c4ccc(F)cc4)cnc23)cs1`: in assay [1], the inhibition was 0%.
Turning to `CNC(=O)c1ccccc1Oc1nc(Nc2cc(OC)c(OC)c(OC)c2)ncc1Br`, the results for the inhibition in assay [2] and in assay [3] were 9% and 7%, respectively. For the same molecule, the fold change (FC) in assay [4] was 0.03.
Take `CC(C)[C@H](NC(=O)c1cc(-c2cnn3cc(-c4ccc(OCCN5CCCCC5)cc4)cnc23)cs1)C(F)(F)F`: the inhibition in assay [5] worked out at 0%.

One may read the inhibition as the drop in the measured response relative to a control, in per cent.
